Data reported in article PMC7557227 (ACS Omega, 2020).

Assays:
[1] = tested on: F508del-CFTR in BHK cells; assay: HTS F508del-CFTR correction assay; assay type: cell-based, hamster; details: 24 h treatment
PARP1 = PARP1 (Homo sapiens, UniProt P09874); assay: PARP enzymatic assay; assay type: biochemical; details: read-out: IC50 PARP1; dose response 1 nM to 1 mM
PARP16 = molecular target: T1, PARP16 (Homo sapiens, UniProt Q8N5Y8); assay: Modified PARP enzymatic assay with IRE-1 as substrate, PARP16; assay type: biochemical; details: for IC50: read-out: IC50 PARP16, dose response 1 nM to 1 mM; for PARP16 inhibition at 1 μM: from dose response data; for Selectivity: greater IC50 potency for PARP16 compared with PARP3: ratio of IC50 values, in vitro
T1 sequence (Q8N5Y8 1-322): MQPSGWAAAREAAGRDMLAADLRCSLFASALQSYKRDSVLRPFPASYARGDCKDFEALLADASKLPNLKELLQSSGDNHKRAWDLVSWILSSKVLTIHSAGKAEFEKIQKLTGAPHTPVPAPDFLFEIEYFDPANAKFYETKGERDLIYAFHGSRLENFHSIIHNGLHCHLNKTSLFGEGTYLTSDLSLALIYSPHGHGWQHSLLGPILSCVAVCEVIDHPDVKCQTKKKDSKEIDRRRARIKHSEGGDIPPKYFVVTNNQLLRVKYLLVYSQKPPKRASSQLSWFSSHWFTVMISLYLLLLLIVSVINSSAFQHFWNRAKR

PARP3 = molecular target: T2, PARP3 (Homo sapiens, UniProt Q9Y6F1); assay: PARP enzymatic assay; assay type: biochemical; details: for PARP3 inhibition at 1 μM: from dose response data; for Inhibition of PARP3, mean (panel): 10 μM, 0 equals no inhibition, 100 total inhibition, N = 5 (Table 5); for IC50: read-out: IC50 PARP3, dose response 1 nM to 1 mM
T2 sequence (Q9Y6F1 1-533): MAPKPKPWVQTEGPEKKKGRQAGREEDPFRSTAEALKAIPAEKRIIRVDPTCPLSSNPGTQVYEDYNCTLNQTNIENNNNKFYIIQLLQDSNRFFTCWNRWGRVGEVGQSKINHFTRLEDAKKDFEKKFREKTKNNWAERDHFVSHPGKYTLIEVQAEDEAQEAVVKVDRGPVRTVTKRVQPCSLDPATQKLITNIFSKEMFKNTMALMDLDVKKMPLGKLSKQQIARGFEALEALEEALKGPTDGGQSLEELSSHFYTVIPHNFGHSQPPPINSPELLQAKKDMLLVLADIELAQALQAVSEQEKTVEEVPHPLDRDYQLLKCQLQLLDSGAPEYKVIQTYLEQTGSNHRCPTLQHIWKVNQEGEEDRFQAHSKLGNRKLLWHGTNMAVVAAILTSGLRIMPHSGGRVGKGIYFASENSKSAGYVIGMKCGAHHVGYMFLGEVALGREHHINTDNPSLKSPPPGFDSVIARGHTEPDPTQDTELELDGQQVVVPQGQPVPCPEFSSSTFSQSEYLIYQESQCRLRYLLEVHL

[2] = tested on: F508del-CFTR in BHK cells; details: cited from earlier work
[3] = tested on: F508del-CFTR in BHK cells; assay: FMP functional F508del-CFTR correction assay; assay type: cell-based, hamster; details: 1 μM each, 24 h pretreatment, forskolin + genistein, BHK cells (Figure 2C)
Procedure, shortened: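 BHK cells expressing F508del-CFTR were seeded at 25 000 cells per well and treated with test compound (1 μM) for 24 h, then washed with PBS. Cells were loaded with a voltage-sensitive oxonol-derived FLIPR dye plus quencher in low-chloride gluconate/HEPES buffer (pH 7.4) containing genistein (50 μM) for 5 min at room temperature. Forskolin (10 μM) was added, and the mean initial fluorescence rate (Vmax) was expressed as % of VX809 response.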

PARP4 = PARP4 (Homo sapiens, UniProt Q9UKK3); assay: PARP enzymatic assay, PARP4; assay type: biochemical; details: 10 μM; 0 equals no inhibition, 100 total inhibition; N = 5 (Table 5)
Procedure, shortened: (§1)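 Commercial recombinant PARP2, PARP4, PARP-5a and PARP-5b were assayed with a chemiluminescent universal PARP kit on histone-coated strip wells, following the manufacturer's protocol. Anchored histones served as the ADP-ribosylation substrate. Inhibition was read as loss of chemiluminescent signal.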

TANKYRASE1 = molecular target: T3, TANKYRASE1 (Homo sapiens, UniProt O95271); assay: PARP enzymatic assay, TANKYRASE1; assay type: biochemical; details: 10 μM; 0 equals no inhibition, 100 total inhibition; N = 5 (Table 5)
T3 sequence (O95271 1-1327): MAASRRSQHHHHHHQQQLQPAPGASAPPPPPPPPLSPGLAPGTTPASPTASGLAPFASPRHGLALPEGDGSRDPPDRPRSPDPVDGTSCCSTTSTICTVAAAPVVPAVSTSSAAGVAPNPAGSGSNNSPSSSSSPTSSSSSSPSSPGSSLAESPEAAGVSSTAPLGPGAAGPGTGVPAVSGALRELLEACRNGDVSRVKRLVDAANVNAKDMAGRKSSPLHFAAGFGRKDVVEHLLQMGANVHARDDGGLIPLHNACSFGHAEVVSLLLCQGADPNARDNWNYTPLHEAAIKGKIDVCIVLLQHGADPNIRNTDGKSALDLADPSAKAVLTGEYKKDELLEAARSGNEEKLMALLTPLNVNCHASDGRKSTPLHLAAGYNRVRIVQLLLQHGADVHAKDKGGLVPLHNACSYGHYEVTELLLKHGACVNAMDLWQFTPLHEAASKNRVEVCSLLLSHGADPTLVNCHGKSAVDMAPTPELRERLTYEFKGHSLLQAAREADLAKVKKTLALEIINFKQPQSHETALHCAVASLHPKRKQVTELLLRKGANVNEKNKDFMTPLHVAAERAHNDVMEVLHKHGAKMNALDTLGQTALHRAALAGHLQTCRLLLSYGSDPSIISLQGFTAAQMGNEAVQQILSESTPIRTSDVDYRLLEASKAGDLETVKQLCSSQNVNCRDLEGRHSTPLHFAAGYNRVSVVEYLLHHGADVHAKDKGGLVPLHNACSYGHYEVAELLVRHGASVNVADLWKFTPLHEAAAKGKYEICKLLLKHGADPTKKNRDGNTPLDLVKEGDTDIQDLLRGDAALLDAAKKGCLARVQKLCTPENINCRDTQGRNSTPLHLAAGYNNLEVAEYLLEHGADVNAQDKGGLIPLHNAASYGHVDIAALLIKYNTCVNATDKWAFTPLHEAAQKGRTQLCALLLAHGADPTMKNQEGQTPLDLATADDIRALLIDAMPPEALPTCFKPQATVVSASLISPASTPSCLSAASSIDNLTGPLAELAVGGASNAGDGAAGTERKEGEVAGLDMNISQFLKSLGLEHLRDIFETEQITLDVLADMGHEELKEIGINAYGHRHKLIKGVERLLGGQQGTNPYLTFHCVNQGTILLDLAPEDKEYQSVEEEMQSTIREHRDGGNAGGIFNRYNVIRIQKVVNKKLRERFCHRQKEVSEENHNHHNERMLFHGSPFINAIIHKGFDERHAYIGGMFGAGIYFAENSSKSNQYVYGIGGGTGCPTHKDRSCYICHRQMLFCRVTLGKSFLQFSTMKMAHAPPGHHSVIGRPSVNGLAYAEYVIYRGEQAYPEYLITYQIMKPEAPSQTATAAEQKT
Procedure, shortened: (§2)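 Recombinant human PARP-5a (tankyrase 1) and PARP-5b (tankyrase 2) were obtained commercially. Inhibition was measured with a universal chemiluminescent PARP kit according to the manufacturer's protocol. Anchored histone proteins coated on strip wells served as the ADP-ribosylation substrate.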

PARP2 = assay: PARP enzymatic assay, PARP2; assay type: biochemical; details: 10 μM; 0 equals no inhibition, 100 total inhibition; N = 5 (Table 5)
Procedure, shortened: as §1

PARP5 = assay: PARP enzymatic assay, PARP5; assay type: biochemical; details: 10 μM; 0 equals no inhibition, 100 total inhibition; N = 5 (Table 5)
Procedure, shortened: as §1

TANKYRASE 2 = molecular target: T4, TANKYRASE 2 (Homo sapiens, UniProt Q9H2K2); assay: PARP enzymatic assay, TANKYRASE 2; assay type: biochemical; details: 10 μM; 0 equals no inhibition, 100 total inhibition; N = 5 (Table 5)
T4 sequence (Q9H2K2 1-1166): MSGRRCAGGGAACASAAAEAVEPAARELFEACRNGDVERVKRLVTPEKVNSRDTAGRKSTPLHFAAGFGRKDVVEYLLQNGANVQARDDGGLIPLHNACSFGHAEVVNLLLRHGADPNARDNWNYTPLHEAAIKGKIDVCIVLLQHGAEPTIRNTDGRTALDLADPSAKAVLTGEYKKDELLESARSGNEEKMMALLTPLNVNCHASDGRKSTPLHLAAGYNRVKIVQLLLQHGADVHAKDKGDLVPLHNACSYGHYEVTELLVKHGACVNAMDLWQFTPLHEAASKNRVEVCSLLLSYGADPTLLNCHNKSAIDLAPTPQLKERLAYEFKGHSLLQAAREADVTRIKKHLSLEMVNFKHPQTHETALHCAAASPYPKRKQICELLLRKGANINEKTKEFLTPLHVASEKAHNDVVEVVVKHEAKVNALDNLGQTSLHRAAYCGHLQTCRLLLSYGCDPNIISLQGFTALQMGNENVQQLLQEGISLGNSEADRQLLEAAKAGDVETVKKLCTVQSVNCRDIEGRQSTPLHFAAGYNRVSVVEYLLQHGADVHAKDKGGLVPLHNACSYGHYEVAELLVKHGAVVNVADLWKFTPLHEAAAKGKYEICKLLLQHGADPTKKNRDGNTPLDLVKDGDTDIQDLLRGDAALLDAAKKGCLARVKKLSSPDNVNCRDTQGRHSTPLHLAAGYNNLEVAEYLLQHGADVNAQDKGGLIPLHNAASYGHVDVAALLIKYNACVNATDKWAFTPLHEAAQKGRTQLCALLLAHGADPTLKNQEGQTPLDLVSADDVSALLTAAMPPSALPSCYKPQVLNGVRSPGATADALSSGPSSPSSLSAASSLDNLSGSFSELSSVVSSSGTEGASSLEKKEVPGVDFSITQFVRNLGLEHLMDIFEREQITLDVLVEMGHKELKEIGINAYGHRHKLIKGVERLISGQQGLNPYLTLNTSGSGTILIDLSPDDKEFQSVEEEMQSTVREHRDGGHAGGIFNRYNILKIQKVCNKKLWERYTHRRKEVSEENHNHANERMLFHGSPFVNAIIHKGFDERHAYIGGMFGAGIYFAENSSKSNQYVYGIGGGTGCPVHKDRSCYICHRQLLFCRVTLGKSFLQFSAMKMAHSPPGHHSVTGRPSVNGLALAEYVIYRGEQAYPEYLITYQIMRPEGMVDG
Procedure, shortened: as §2

[4] = 1 μM each, BHK cells (Figure 2B)
[5] = 10 μM each, BHK cells (Figure 2A)

Chain of PARP1 (P09874 whole entry): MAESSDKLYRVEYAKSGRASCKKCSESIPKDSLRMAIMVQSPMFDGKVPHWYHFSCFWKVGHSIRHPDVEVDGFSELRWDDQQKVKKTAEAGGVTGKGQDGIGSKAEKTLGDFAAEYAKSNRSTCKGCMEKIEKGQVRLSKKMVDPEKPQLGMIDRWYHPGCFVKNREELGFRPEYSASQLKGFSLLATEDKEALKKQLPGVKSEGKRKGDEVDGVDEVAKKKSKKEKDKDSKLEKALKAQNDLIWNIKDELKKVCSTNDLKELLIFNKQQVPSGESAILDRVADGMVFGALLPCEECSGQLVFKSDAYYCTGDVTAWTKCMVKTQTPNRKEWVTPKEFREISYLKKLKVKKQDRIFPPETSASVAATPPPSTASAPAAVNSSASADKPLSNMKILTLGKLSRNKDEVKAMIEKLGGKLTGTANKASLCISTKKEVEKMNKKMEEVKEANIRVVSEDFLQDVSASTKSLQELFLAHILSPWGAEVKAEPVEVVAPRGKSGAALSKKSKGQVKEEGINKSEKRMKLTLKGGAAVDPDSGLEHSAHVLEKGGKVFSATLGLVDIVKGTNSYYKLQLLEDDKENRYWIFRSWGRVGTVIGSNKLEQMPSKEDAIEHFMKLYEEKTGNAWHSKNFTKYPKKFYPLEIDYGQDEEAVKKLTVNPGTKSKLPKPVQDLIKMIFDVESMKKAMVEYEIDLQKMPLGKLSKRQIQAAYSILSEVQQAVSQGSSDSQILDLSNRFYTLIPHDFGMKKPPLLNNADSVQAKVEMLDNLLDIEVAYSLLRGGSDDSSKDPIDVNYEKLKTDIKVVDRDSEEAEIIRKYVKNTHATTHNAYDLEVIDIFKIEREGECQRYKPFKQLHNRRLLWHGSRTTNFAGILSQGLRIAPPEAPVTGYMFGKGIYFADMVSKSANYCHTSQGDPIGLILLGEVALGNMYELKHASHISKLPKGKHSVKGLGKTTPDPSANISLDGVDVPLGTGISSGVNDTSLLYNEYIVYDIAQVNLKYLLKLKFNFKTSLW
Chain of PARP4 (Q9UKK3 whole entry, species assumed): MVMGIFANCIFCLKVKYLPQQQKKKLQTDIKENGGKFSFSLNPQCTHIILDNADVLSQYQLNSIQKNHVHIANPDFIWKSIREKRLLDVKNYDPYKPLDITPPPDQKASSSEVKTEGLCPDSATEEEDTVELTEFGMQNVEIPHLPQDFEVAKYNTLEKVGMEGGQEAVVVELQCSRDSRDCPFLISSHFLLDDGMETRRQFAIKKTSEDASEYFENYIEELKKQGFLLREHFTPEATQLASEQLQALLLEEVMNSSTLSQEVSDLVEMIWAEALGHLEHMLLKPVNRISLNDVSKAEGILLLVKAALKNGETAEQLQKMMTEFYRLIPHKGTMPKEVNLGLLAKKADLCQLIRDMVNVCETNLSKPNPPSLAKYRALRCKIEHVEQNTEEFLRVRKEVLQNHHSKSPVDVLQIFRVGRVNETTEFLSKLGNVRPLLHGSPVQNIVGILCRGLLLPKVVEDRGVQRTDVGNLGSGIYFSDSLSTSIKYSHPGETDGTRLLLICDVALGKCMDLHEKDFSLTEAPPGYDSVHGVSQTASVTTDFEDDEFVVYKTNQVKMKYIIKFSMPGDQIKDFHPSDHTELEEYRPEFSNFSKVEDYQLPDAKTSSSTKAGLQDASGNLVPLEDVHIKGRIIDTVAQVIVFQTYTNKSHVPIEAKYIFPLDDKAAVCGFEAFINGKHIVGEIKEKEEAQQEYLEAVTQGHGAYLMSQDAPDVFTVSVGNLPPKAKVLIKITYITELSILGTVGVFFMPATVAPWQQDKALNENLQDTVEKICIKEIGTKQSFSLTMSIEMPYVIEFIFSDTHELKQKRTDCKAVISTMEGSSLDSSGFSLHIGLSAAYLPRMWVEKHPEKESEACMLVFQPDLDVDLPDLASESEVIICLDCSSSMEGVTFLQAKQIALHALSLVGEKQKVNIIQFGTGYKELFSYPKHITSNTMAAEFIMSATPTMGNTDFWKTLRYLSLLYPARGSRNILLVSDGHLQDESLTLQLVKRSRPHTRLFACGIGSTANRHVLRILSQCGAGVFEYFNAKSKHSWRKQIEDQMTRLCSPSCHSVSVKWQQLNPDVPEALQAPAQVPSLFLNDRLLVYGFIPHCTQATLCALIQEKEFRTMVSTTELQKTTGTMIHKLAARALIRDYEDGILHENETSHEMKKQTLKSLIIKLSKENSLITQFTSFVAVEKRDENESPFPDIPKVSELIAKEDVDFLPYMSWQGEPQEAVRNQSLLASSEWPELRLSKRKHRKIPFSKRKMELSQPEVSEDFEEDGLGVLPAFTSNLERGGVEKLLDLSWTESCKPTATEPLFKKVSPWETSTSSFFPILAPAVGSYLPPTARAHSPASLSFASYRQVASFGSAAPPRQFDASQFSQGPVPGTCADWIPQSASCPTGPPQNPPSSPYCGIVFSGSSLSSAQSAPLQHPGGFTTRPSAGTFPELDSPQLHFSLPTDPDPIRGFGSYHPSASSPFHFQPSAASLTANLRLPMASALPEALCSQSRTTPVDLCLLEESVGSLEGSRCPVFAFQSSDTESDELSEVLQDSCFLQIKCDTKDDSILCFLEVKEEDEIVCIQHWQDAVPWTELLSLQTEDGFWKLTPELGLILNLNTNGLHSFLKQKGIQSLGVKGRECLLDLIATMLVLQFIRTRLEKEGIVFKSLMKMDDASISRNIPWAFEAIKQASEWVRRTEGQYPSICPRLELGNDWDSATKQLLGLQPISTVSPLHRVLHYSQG

IC50 (PARP1)	IC50 (PARP16)	Increase in relative PARP3/PARP16 IC50 potency compared with latonduine A (1) (PARP3)	PARP3 inhibition at 1 μM (PARP3)	Inhibition of PARP3, mean (panel) (PARP3)	Selectivity: greater IC50 potency for PARP3 compared with PARP16 (PARP3; ratio of IC50 values, in vitro)	IC50 (PARP3)	PARP16 inhibition at 1 μM (PARP16)	Selectivity: greater IC50 potency for PARP16 compared with PARP3 (PARP16)	Inhibition of PARP4, mean (panel) (PARP4)	Selectivity: greater IC50 potency for PARP16 compared with PARP3 (PARP16; listed as Latonduine A (1))	Inhibition of TAN1, mean (panel) (TANKYRASE1)	Inhibition of TAN2, mean (panel) (TANKYRASE 2)	Compound	F508del-CFTR corrector activity (surface expression) in HTS assay [1, 4]	F508del-CFTR corrector activity (surface expression) in HTS assay [1, 5]	EC50 in the F508del-CFTR trafficking screening assay [2]	Functional F508del-CFTR correction in FMP assay [3]	Inhibition of PARP2, mean (panel) (PARP2)	Inhibition of PARP5, mean (panel) (PARP5)
20.1 µM	296 µM	768 fold	39%	95.6	96 fold	3.1 µM							O=C1NCC(c2ccccc2)C(O)c2ccccc21 (racemic) [compound 5, (±)-5-hydroxy-4-phenyl-2,3,4,5-tetrahydro-1H-benzo[c]azepin-1-one]	neither 5 or 6 alone shows corrector activity	neither compound 5 or 6 alone gives F508del-CFTR correction				
17.8 µM	0.362 µM			25.8		74.1 µM	81%	205 fold					O=C1NCC(c2ccccn2)C(O)c2cc(Cl)c(Cl)cc21 (racemic) [compound 6, (±)-7,8-dichloro-5-hydroxy-4-(pyridin-2-yl)-2,3,4,5-tetrahydro-1H-benzo[c]azepin-1-one]	neither 5 or 6 alone shows corrector activity	neither compound 5 or 6 alone gives F508del-CFTR correction				
													Nc1nc2c(c(C(=O)O)n1)-c1c([nH]c(Br)c1Br)C(=O)NC2 [compound 2, latonduine B]			low nanomolar			
24.3 µM	0.427 µM		37%	83.7		3.4 µM	79%	8 fold	18.3	≈ 8 fold	11.7	10.1	latonduine A [compound 1]			low nanomolar	generates functional CFTR correction	21.6	9.9
